Experimental data from ChEMBL document CHEMBL1949593, “Stilbene-chalcone hybrids: design, synthesis, and evaluation as a new class of antimalarial scaffolds that trigger cell death through stage specific apoptosis” (J Med Chem, 2012).
Activity calls are given as the source filed them. No cut-off for these calls is given here.

What was measured:
Plasmodium falciparum [1] = assay: Growth inhibition of chloroquine-sensitive Plasmodium falciparum 3D7 trophozoites at 6 uM treated for 24 hrs following washout incubated for 48 hrs in drug free medium by SYBR green 1-based fluorescence assay; format: functional, organism-based
Procedure, shortened: (§1)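 Stage-specific exposure of synchronized 3D7: rings 48 h, trophozoites 24 h, schizonts 8 h. Drug was removed by media wash and cultures grew 48 h drug-free, in a separate triplicate set. Growth was read by SYBR Green I fluorescence and expressed as percent inhibition relative to drug-free control.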

Plasmodium falciparum [2] = assay: Induction of internucleosomal fragmentation in ring stage chloroquine-sensitive Plasmodium falciparum 3D7 at 6 uM at 24 hrs by Hoechst 33342 staining; format: functional, organism-based
Procedure, shortened: (§2)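 3D7 trophozoite cultures were treated 18 or 24 h, and ring cultures 24, 42 or 48 h. Parasites were stained with Hoechst 33342 for 10 min at room temperature, washed with PBS, and smeared. Condensed or fragmented chromatin (blue, 460 nm) was viewed by fluorescence microscopy.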

Plasmodium falciparum [3] = assay: Induction of apoptosis in chloroquine-sensitive Plasmodium falciparum 3D7 trophozoites assessed as nuclear condensation at 6 uM at 24 hrs by Giemsa staining; format: functional, organism-based
Plasmodium falciparum [4] = assay: Inhibition of RBC invasion of chloroquine-sensitive Plasmodium falciparum 3D7 schizonts at 6 uM treated for 8 hrs followed by washout measured after 48 hrs by Giemsa staining; format: functional, organism-based
Procedure, shortened: (§3)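 Highly synchronized 3D7 schizonts were exposed to drug for 8 h under normal culture conditions, alongside untreated controls. After a media wash, cultures were incubated for 48 h with or without drug. Giemsa-stained thin smears were examined microscopically for parasitemia and stage, and compared with control.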

[5] = Therapeutic index, ratio of IC50 for human HeLa cells to IC50 for ring stage chloroquine-sensitive Plasmodium falciparum 3D7; format: cell-based; conditions: read-out: Ratio IC50
Procedure, shortened: (§4)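 HeLa or L929 fibroblasts were seeded at 10^4 cells per well in RPMI with 10% FBS, left overnight, then exposed 24 h at 37 °C, 5% CO2. MTT was added for 3 h; formazan was dissolved in DMSO and read at 570 nm. IC50 came from dose–response curves. Index = IC50(mammalian)/IC50(Pf 3D7, SYBR Green assay).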

Plasmodium falciparum [6] = assay: Antimalarial activity against chloroquine-sensitive Plasmodium falciparum 3D7 assessed as inhibition of schizonts growth at 6 uM treated for 8 hrs followed by washout measured after 48 hrs by Giemsa staining; format: functional, organism-based; procedure, shortened: as §3
Plasmodium falciparum [7] = assay: Reduction in parasitemia of chloroquine-sensitive Plasmodium falciparum 3D7 trophozoites at 6 uM after 48 hrs by Giemsa staining; format: functional, organism-based
Plasmodium falciparum [8] = assay: Induction of apoptosis in ring stage chloroquine-sensitive Plasmodium falciparum 3D7 assessed as chromatin condensation at 6 uM at 18 hrs by Hoechst 33342 staining; format: functional, organism-based
Plasmodium falciparum [9] = assay: Induction of apoptosis in ring stage chloroquine-sensitive Plasmodium falciparum 3D7 assessed as chromatin fragmentation at 6 uM at 18 hrs by Hoechst 33342 staining; format: functional, organism-based
Plasmodium falciparum [10] = assay: Antimalarial activity against ring stage chloroquine-resistant Plasmodium falciparum INDO infected in human O positive erythrocytes after 48 hrs by SYBR green 1 fluorescence assay; format: functional, organism-based
Procedure, shortened: (§5)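 Ring-stage cultures were sorbitol-synchronized in O+ human erythrocytes in RPMI 1640 with 0.5% Albumax, hypoxanthine and gentamicin, then plated at 2% hematocrit and 1% parasitemia. Drugs were tested at 0–100 μM (final DMSO 0.4%) in triplicate for 48 h at 37 °C under 5% O2/5% CO2/90% N2. Read-out was SYBR Green I (ex 497/em 520 nm). IC50 was read visually as 50% growth inhibition, with chloroquine as control.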

[11] = Inhibition of Plasmodium falciparum falcipain-2 using benzyloxycarbonyl-Phe-Arg-7-amino-4-methyl coumarin hydrochloride as substrate preincubated for 10 mins prior substrate addition by fluorimetric assay
Procedure, shortened: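 Recombinant falcipain-2 (2 μg) was preincubated 10 min at room temperature with or without compound, in triplicate. Buffer was 100 mM sodium acetate pH 5.5 with 10 mM DTT and 1% final DMSO. Z-Phe-Arg-AMC was then added at 10 μM final. AMC release was read at ex 355/em 460 nm. IC50 was taken by visual matching of 50% inhibition.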

Plasmodium falciparum [12] = assay: Induction of apoptosis in chloroquine-sensitive Plasmodium falciparum 3D7 trophozoites assessed as chromatin condensation at 6 uM at 18 hrs by Hoechst 33342 staining; format: functional, organism-based; procedure, shortened: as §2
Plasmodium falciparum [13] = assay: Antimalarial activity against ring stage chloroquine-resistant Plasmodium falciparum Dd2 infected in human O positive erythrocytes after 48 hrs by SYBR green 1 fluorescence assay; format: functional, organism-based; conditions: Dd2, 48 h; procedure, shortened: as §5
Plasmodium falciparum [14] = assay: Induction of apoptosis in ring stage chloroquine-sensitive Plasmodium falciparum 3D7 assessed as disruption of mitochondrial membrane potential at 6 uM by JC-1 staining; format: functional, organism-based
Procedure, shortened: (§6)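 3D7 ring cultures were treated 24, 42 or 48 h, and trophozoite cultures 18 or 24 h. Parasites were stained with JC-1 for 20 min at 37 °C and viewed as wet mounts by fluorescence microscopy. Red-orange aggregate signal (590 nm) indicates intact ΔΨm; green monomer signal (525 nm) indicates dissipation.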

Plasmodium falciparum [15] = assay: Induction of apoptosis in ring stage chloroquine-sensitive Plasmodium falciparum 3D7 assessed as nuclear condensation at 6 uM at 24 hrs by Giemsa staining; format: functional, organism-based
Plasmodium falciparum [16] = assay: Growth inhibition of chloroquine-sensitive Plasmodium falciparum 3D7 schizonts at 6 uM treated for 8 hrs following washout incubated for 48 hrs in drug free medium by SYBR green 1-based fluorescence assay; format: functional, organism-based; procedure, shortened: as §1
Plasmodium falciparum [17] = assay: Growth inhibition of chloroquine-sensitive Plasmodium falciparum 3D7 trophozoites at 6 uM treated for 18 hrs followed by washout measured after 54 hrs by Giemsa staining; format: functional, organism-based
Plasmodium falciparum [18] = assay: Antimalarial activity against chloroquine-sensitive Plasmodium falciparum 3D7 assessed as merozoites egress at 6 uM treated for 8 hrs followed by washout measured after 48 hrs by Giemsa staining; format: functional, organism-based; procedure, shortened: as §3
Plasmodium falciparum [19] = assay: Growth inhibition of chloroquine-sensitive Plasmodium falciparum 3D7 schizonts at 6 uM treated for 8 hrs following washout incubated for 48 hrs in drug free medium by Giemsa staining; format: functional, organism-based
Procedure, shortened: (§7)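 Highly synchronized 3D7 cultures were exposed by stage: rings 48 h, trophozoites 24 h, schizonts 8 h. After a media wash, cultures grew 48 h in drug-free complete RPMI, in triplicate. Giemsa smears were read by counting 3000 cells per stage; pycnotic parasites were scored nonviable. Inhibition is percent of drug-free control.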

Plasmodium falciparum [20] = assay: Growth inhibition of ring stage chloroquine-sensitive Plasmodium falciparum 3D7 at 6 uM treated for 48 hrs following washout incubated for 48 hrs in drug free medium by SYBR green 1-based fluorescence assay; format: functional, organism-based; procedure, shortened: as §1
Plasmodium falciparum [21] = assay: Antimalarial activity against ring stage chloroquine-sensitive Plasmodium falciparum 3D7 infected in human O positive erythrocytes after 48 hrs by SYBR green 1 fluorescence assay; format: functional, organism-based; conditions: 3D7, 48 h
Procedure, shortened: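 P. falciparum 3D7 in O+ human erythrocytes in complete RPMI with Albumax at 37 °C under 5% O2/5% CO2. Culture was sorbitol-synchronized to rings and plated at 2% hematocrit, 1% parasitemia. Drug range was 0–100 μM with 0.4% final DMSO, in triplicate. After 48 h, SYBR Green I fluorescence was read (ex 497/em 520 nm). IC50 was taken by visual matching of 50% growth inhibition.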

[22] = Resistance index, ratio of IC50 for ring stage chloroquine-resistant Plasmodium falciparum INDO to IC50 for ring stage chloroquine-sensitive Plasmodium falciparum 3D7; format: functional
[23] = Therapeutic index, ratio of IC50 for […] cells to IC50 for ring stage chloroquine-sensitive Plasmodium falciparum 3D7; format: cell-based; conditions: mouse, read-out: Ratio IC50; procedure, shortened: as §4
Plasmodium falciparum [24] = assay: Induction of internucleosomal fragmentation in chloroquine-sensitive Plasmodium falciparum 3D7 trophozoites at 6 uM at 24 hrs by Hoechst 33342 staining; format: functional, organism-based; procedure, shortened: as §2
[25] = Resistance index, ratio of IC50 for ring stage chloroquine-resistant Plasmodium falciparum Dd2 to IC50 for ring stage chloroquine-sensitive Plasmodium falciparum 3D7; format: functional
Plasmodium falciparum [26] = assay: Induction of apoptosis in chloroquine-sensitive Plasmodium falciparum 3D7 trophozoites assessed as disruption of mitochondrial membrane potential at 6 uM by JC-1 staining; format: functional, organism-based; procedure, shortened: as §6
Plasmodium falciparum [27] = assay: Induction of apoptosis in chloroquine-sensitive Plasmodium falciparum 3D7 trophozoites assessed as chromatin fragmentation at 6 uM at 18 hrs by Hoechst 33342 staining; format: functional, organism-based; procedure, shortened: as §2
Plasmodium falciparum [28] = assay: Reduction in parasitemia of ring stage chloroquine-sensitive Plasmodium falciparum 3D7 at 6 uM after 48 hrs by Giemsa staining; format: functional, organism-based
Plasmodium falciparum [29] = assay: Growth inhibition of ring stage chloroquine-sensitive Plasmodium falciparum 3D7 at 6 uM treated for 48 hrs followed by washout measured after 48 hrs by Giemsa staining; format: functional, organism-based; procedure, shortened: as §7
Plasmodium falciparum [30] = assay: Growth inhibition of chloroquine-sensitive Plasmodium falciparum 3D7 trophozoites at 6 uM treated for 24 hrs following washout incubated for 48 hrs in drug free medium by Giemsa staining; format: functional, organism-based; procedure, shortened: as §7

## COc1cc(OC)c(OC)cc1/C=C/C(=O)c1ccc(/C=C/c2cc(OC)c(O)c(OC)c2)cc1
Plasmodium falciparum [1]
  growth inhibition (GI): Active
Plasmodium falciparum [2]
  Activity: inactive
Plasmodium falciparum [3]
  Activity: Active
Plasmodium falciparum [4]
  inhibition: inactive
[5]
  selectivity ratio: 42.3
Plasmodium falciparum [6]
  growth inhibition (GI): inactive
Plasmodium falciparum [7]
  Activity: Active
Plasmodium falciparum [8]
  Activity: Active
Plasmodium falciparum [9]
  Activity: Active
Plasmodium falciparum [10]
  IC50: 1400 nM
[11]
  IC50: 37.5 µM
Plasmodium falciparum [12]
  Activity: Active
Plasmodium falciparum [13]
  IC50: 6.4 µM
Plasmodium falciparum [14]
  Activity: Active
Plasmodium falciparum [15]
  Activity: Active
Plasmodium falciparum [16]
  growth inhibition (GI): inactive
Plasmodium falciparum [17]
  growth inhibition (GI): Active
Plasmodium falciparum [18]
  inhibition: inactive
Plasmodium falciparum [19]
  growth inhibition (GI): inactive
Plasmodium falciparum [20]
  growth inhibition (GI): Active
Plasmodium falciparum [21]
  IC50: 2200 nM
[22]
  Ratio IC50: 0.64
[23]
  selectivity ratio: 45.5
Plasmodium falciparum [24]
  Activity: Active
[25]
  Ratio IC50: 2.9
Plasmodium falciparum [26]
  Activity: Active
Plasmodium falciparum [27]
  Activity: Active
Plasmodium falciparum [28]
  Activity: Active
Plasmodium falciparum [29]
  growth inhibition (GI): Active
Plasmodium falciparum [30]
  growth inhibition (GI): Active
